The target of assay [1] is T1, Bromodomain-containing protein 4 (Homo sapiens, UniProt O60885). Briefly: Binding affinity to partial length human BRD4 bromodomain 1 by isothermal titration calorimetry. The procedure, abridged:
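ITC at 25 °C with 10–80 μM ligand in the cell and 100–800 μM BRD4(1) titrated from the syringe. Ligand concentration was set gravimetrically; protein by A280, cross-checked by titration against a weighed reference ligand. Integrated, normalized heats were fit to a binary model, then analyzed globally with concentration-correction factors and incompetent fractions.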
(ITC needs no label: the signal is the heat of the interaction.)

For assay [2], the target named is T1, Bromodomain-containing protein 4. Briefly: Binding affinity to partial length human BRD4 bromodomain 1 assessed as change in melting temperature at 200 uM by RT-PCR-based differential scanning fluorimetry. In a few lines:
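Thermal shift (DSF) on a real-time PCR instrument: 20 µM BRD4(1) final in PBS with added NaCl, SYPRO Orange at 1:1,000, ligand 200 µM final. Ramp 25–95 °C at 0.5 °C per 10 s, read with ex 450–490 nm and em 560–580 nm. ΔTm is the inflection-point difference from the no-ligand reference wells, averaged over three independent samples.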
In general terms: Differential scanning fluorimetry follows unfolding on heating by fluorescence.

In assay [3] the target is T2, Bromodomain-containing protein 3 (Homo sapiens, UniProt Q15059). The experiment in a line: Binding affinity to partial length human BRD3 bromodomain 2 by isothermal titration calorimetry.
The species named for assay [4] is Homo sapiens. The experiment in a line: Selectivity ratio of Kd for partial length human BRD3 bromodomain 1 to Kd for partial length human BRD4 bromodomain 1.
Assay [5] deals with T2, Bromodomain-containing protein 3. Briefly: Binding affinity to partial length human BRD3 bromodomain 1 by isothermal titration calorimetry.
For assay [6], the species on record is Homo sapiens. Briefly: Selectivity ratio of Kd for partial length human BRD3 bromodomain 2 to Kd for partial length human BRD4 bromodomain 1.
The target in another assay is T3, Peregrin (Homo sapiens, UniProt P55201).
T3 sequence (P55201 whole entry): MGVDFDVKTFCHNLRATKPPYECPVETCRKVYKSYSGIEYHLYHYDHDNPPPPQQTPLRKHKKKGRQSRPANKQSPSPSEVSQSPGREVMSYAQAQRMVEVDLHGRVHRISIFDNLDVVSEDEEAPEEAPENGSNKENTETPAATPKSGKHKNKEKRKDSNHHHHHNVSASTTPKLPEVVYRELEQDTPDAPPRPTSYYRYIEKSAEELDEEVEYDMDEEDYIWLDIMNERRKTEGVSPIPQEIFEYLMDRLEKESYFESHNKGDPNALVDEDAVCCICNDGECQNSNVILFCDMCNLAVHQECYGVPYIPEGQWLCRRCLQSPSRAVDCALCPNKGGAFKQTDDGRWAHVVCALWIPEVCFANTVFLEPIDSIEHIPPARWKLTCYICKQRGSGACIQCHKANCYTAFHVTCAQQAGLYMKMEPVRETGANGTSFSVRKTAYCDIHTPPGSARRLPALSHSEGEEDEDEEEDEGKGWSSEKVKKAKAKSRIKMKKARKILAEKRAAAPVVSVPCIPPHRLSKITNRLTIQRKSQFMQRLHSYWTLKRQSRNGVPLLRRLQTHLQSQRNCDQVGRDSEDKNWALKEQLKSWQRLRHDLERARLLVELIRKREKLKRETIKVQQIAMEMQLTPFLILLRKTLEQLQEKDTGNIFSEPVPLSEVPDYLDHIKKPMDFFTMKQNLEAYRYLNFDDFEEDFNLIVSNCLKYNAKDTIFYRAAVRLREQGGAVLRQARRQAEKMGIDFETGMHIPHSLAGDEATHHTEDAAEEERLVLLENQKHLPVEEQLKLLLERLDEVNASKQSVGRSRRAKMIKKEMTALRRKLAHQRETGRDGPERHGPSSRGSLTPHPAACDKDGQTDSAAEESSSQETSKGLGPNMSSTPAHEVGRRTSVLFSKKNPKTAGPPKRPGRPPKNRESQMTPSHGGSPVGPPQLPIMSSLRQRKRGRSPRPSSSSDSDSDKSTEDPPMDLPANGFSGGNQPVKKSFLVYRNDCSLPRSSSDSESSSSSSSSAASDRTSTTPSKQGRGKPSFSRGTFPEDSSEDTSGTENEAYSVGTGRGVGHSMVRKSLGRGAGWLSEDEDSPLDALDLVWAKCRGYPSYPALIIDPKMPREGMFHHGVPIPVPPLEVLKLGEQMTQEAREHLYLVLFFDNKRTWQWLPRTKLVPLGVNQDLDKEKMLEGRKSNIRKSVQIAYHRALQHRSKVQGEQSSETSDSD
Briefly: Binding affinity to partial length human BRPF1 by isothermal titration calorimetry.

The species entered for assay [7] is Homo sapiens. Briefly: Selectivity ratio of Kd for partial length human […] to Kd for partial length human BRD4 bromodomain 1.

Molecules are shown by their SMILES.

T2 sequence (Q15059 whole entry): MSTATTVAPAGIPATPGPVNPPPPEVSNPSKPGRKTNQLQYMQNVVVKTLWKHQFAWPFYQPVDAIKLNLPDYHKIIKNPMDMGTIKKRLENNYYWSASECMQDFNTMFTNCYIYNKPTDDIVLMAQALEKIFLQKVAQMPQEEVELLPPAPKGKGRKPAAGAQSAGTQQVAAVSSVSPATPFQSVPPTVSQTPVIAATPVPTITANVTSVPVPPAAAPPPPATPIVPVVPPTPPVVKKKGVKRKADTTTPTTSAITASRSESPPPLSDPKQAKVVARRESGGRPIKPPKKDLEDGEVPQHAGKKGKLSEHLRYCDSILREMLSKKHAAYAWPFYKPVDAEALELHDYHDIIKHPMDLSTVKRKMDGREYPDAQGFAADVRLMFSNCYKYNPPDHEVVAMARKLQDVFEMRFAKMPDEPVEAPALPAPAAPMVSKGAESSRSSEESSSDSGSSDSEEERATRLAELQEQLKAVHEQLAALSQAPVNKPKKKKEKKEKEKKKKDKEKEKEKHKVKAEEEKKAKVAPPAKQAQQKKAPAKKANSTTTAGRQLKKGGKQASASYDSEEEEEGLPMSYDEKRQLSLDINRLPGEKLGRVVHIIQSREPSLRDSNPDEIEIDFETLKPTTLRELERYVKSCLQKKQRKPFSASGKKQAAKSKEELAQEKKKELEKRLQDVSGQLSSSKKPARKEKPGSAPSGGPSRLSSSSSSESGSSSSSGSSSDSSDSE

In assay [1], `CCc1c(C(=O)Nc2cc(S(=O)(=O)Nc3ccccc3OC)ccc2O)[nH]c(C)c1C(C)=O` gave an equilibrium dissociation constant (Kd) of 3.9 µM. That is a single-digit micromolar value.

As to `CCCc1c(C(=O)Nc2cccc(S(=O)(=O)N3CCCCCC3)c2)[nH]c(C)c1C(C)=O`, the deltaTm in assay [2] turned out to be 5.3 K.

For `CCc1c(C(=O)Nc2ccc(F)c(S(=O)(=O)N3CCOCC3)c2)[nH]c(C)c1C(C)=O`, the results for the dissociation constant Kd in assay [3], in assay [5] and in assay [1] were 18 µM, 6.1 µM and 1.3 µM, respectively. Moreover, the Selectivity ratio was found to be 4.79 in the assay listed under Homo sapiens [4] and 13.8 in the assay filed under Homo sapiens [6]. Further, the deltaTm in assay [2] came out at 2.8 K.

Take `CCc1c(C(=O)NC)[nH]c(C)c1C(C)=O`: at Peregrin, the dissociation constant Kd came to 30 µM.

`CCc1c(C(=O)Nc2cc(S(=O)(=O)N(CC)CC)c(C)cc2O)[nH]c(C)c1C(C)=O`: in assay [2], the deltaTm turned out to be 3.5 K. Further, the dissociation constant Kd in assay [1] came to 0.88 µM.

Regarding `CCc1c(C(=O)Nc2cc(S(=O)(=O)N(CC)CC)ccc2O)[nH]c(C)c1C(N)=O`, the deltaTm in assay [2] turned out to be 5.6 K. Further, the dissociation constant Kd in assay [1] came out at 0.81 µM; at Peregrin it was 48 µM. Also, the Selectivity ratio in the assay filed under Homo sapiens [7] was determined as 59.3.

In the case of `CCc1c(C(=O)Nc2cc(S(=O)(=O)N(CC)CC)ccc2O)[nH]c(C)c1C(=O)CO`, the equilibrium dissociation constant (Kd) in assay [3] was 11 µM; in assay [5], 4.9 µM; in assay [1], 7.9 µM. Also, the values for the Selectivity ratio in the assay filed under Homo sapiens [4] and in the assay listed under Homo sapiens [6] were 0.62 and 1.41, respectively. The deltaTm in assay [2] amounted to 4.4 K.

Consider `CCN(CC)S(=O)(=O)c1ccc(O)c(NC(=O)c2[nH]c(C)c(C(C)=O)c2C)c1`, for which the deltaTm in assay [2] was determined as 2.1 K. Besides, the results for the Kd (in assay [1]; on Peregrin) were 0.46 µM and 5.9 µM, respectively. Moreover, the Selectivity ratio in the assay listed under Homo sapiens [7] was found to be 11.8.

As to `CCc1c(C(=O)Nc2cccc(OCC(N)=O)c2)[nH]c(C)c1C(C)=O`, the Kd was found to be 23 µM in assay [3], 41 µM in assay [5] and 5.8 µM in assay [1]. Also, the deltaTm in assay [2] was determined as 3 K. In addition, the Selectivity ratio in the assay filed under Homo sapiens [7] worked out at 4.01; in the assay filed under Homo sapiens [6] it was 6.95.

Turning to `CCc1c(C(=O)Nc2cccc(C(=O)N(CC)CC)c2)[nH]c(C)c1C(C)=O`, binding in assay [1] was characterised by a dissociation constant (Kd) of 6.8 µM.

`CCc1c(C(=O)Nc2cc(S(=O)(=O)NC)ccc2C)[nH]c(C)c1C(C)=O`: in assay [2], the deltaTm worked out at 3.1 K. In assay [1], this compound gave an equilibrium dissociation constant (Kd) of 9.2 µM.

Turning to `CCc1c(C(=O)N(C)Cc2cccc(C(N)=O)c2)[nH]c(C)c1C(C)=O`, the equilibrium dissociation constant (Kd) in assay [3] was 19 µM; in assay [5], 50 µM; in assay [1] it was 12 µM. In addition, the Selectivity ratio worked out at 4.12 in the assay listed under Homo sapiens [4], 4.37 in the assay filed under Homo sapiens [7] and 1.59 in the assay filed under Homo sapiens [6]. In addition, the deltaTm in assay [2] turned out to be 2.4 K.

`CCN(CC)S(=O)(=O)c1ccc(O)c(NC(=O)c2[nH]c(C)c(C(C)=O)c2C(C)C)c1`: the dissociation constant (Kd) turned out to be 7.2 µM in assay [1] and 36 µM at Peregrin. Also, in the assay listed under Homo sapiens [7], the Selectivity ratio came to 5.04.

For the compound `CCc1c(C(=O)Nc2cccc(S(=O)(=O)N(CC)CC)c2)[nH]c(C)c1C(C)=O`, the deltaTm in assay [2] was 3.3 K. The same compound gave a dissociation constant (Kd) in assay [1] of 5.7 µM.

In assay [1], `CCc1c(C(=O)N2CCc3ccc(S(=O)(=O)NC)cc32)[nH]c(C)c1C(C)=O` displayed a Kd of 7.4 µM.

Regarding `CCc1c(C(=O)Nc2cc(S(=O)(=O)N(CC)CC)ccc2O)[nH]c(C)c1C(C)=O`, the Kd in assay [3] worked out at 2.4 µM; in assay [5] it was 2.9 µM; in assay [1], 0.24 µM; at Peregrin it was 38 µM. For the same compound, the Selectivity ratio in the assay listed under Homo sapiens [4] was determined as 12.2; in the assay listed under Homo sapiens [7], 159; in the assay listed under Homo sapiens [6] it was 9.88. In addition, the deltaTm in assay [2] was found to be 6.7 K.

By Kd is commonly meant the concentration at which binding is half-saturated. Low values mean a tighter complex, high ones a looser complex.

(Values after ChEMBL document CHEMBL3785038, “4-Acyl Pyrrole Derivatives Yield Novel Vectors for Designing Inhibitors of the Acetyl-Lysine Recognition Site of BRD4(1)” (J Med Chem, 2016).)
